Results pooled from the literature.
Lines come from different studies, so protocols differ. In brackets after ≈: the same amount, converted by molar mass.

O=[N+]([O-])c1ccc(NCCCCN=C=S)c2nonc12
IC50 (T47D; cell growth or viability, MTT; 24 h): 2.8 µM

N.N.[Cl][Pt][Cl]
IC50 (SU-DHL-2; cell growth or viability, ATP luminescence; 72 h): 0.56 µM

C#CCCC1(CCC(=O)NCc2cc(=O)c(O)c(CNC(=O)CCCCCC)n2C)N=N1
IC50 (Pseudomonas aeruginosa; microbial growth; PAO1): > 100 µM

C[C@@H](N)[C@H](O)CCCCCCCC(=O)CCCCCCCCCCCCCC[C@@H](O[C@@H]1O[C@H](CO)[C@H](O)[C@H](O)[C@H]1O)[C@@H](C)N
inhibition (Pseudomonas aeruginosa; microbial growth, resazurin; ATCC27853; 50 µM): 99%

C[C@@H]1C[C@@H]([C@H](O)CC2CC(=O)NC(=O)C2)C(=O)[C@@H](C)C1
MIC (Pseudomonas aeruginosa; microbial growth, broth dilution; ATCC27 ATCC27853): 16 µg/mL (≈ 56.9 µM)

Cc1cc(=O)oc2cc(OCCCC[Se]C#N)ccc12
GI50 (T47D; cell growth or viability, SRB): 2.2 µM

O=c1c2ccccc2[se]n1-c1ccccc1
IC50 (Zika virus; viral replication; 48 h): 7.4 µM

N#C[Se]CCCCOc1ccc2c(-c3ccccc3)cc(=O)oc2c1
GI50 (T47D; cell growth or viability, SRB): 26 µM

NNC(=O)c1ccncc1
MIC90 (Mycobacteroides abscessus; microbial growth, broth dilution): > 500 µg/mL

C#CCCCCC(=O)NCc1cc(=O)c(O)c(CNC(=O)CCCCCC)n1C
IC50 (Pseudomonas aeruginosa; microbial growth; PAO1): > 100 µM

Cc1c(Cl)c(=O)oc2cc(OCCCC[Se]C#N)ccc12
GI50 (MIA PaCa-2; cell growth or viability, SRB): 13 µM

C#CCCCCCC(=O)NCc1c(O)c(=O)cc(C)n1C
IC50 (Pseudomonas aeruginosa; microbial growth; PAO1): > 100 µM

NCC[C@H](O)C(=O)N[C@@H]1C[C@H](N)[C@@H](O[C@H]2O[C@H](CN)[C@@H](O)[C@H](O)[C@H]2O)[C@H](O)[C@H]1O[C@H]1O[C@H](CO)[C@@H](O)[C@H](N)[C@H]1O
MIC90 (Mycobacteroides abscessus; microbial growth, broth dilution): 3.4 µg/mL (≈ 5.81 µM)
